Legend:
Conditions in all cases: in vivo
[1] = system: Plasma; assay: Drug uptake in albino F344/DuCrlCrlj rat plasma at 5 mg/kg, po after 168 hrs by liquid scintillation counting; format: ADME, organism-based; design: dose 5 mg/kg, dosed compound name [14C]CS-1036, route oral
[2] = system: Large intestine; assay: Drug uptake in albino F344/DuCrlCrlj rat large intestine at 5 mg/kg, po after 8 hrs by liquid scintillation counting; format: ADME, organism-based; design: dose 5 mg/kg, dosed compound name [14C]CS-1036, route oral
[3] = system: Stomach; assay: Drug uptake in albino F344/DuCrlCrlj rat stomach assessed as ng equivalent of CS-1036 at 5 mg/kg, po after 1 hr by liquid scintillation counting; format: ADME, organism-based; design: dose 5 mg/kg, dosed compound name [14C]CS-1036, route oral
[4] = Drug uptake in albino F344/DuCrlCrlj rat bone marrow at 5 mg/kg, po after 1 hr by liquid scintillation counting; format: ADME, organism-based; design: dose 5 mg/kg, dosed compound name [14C]CS-1036, route oral
[5] = system: Aorta; assay: Drug uptake in albino F344/DuCrlCrlj rat aorta at 5 mg/kg, po after 24 hrs by liquid scintillation counting; format: ADME, organism-based; design: dose 5 mg/kg, dosed compound name [14C]CS-1036, route oral
[6] = system: Zone of skin; assay: Drug uptake in albino F344/DuCrlCrlj rat skin assessed as ng equivalent of CS-1036 at 5 mg/kg, po after 8 hrs by liquid scintillation counting; format: ADME, organism-based; design: dose 5 mg/kg, dosed compound name [14C]CS-1036, route oral
[7] = system: Adrenal gland; assay: Drug uptake in albino F344/DuCrlCrlj rat adrenal gland assessed as ng equivalent of CS-1036 at 5 mg/kg, po after 8 hrs by liquid scintillation counting; format: ADME, organism-based; design: dose 5 mg/kg, dosed compound name [14C]CS-1036, route oral
[8] = Drug uptake in albino F344/DuCrlCrlj rat fat at 5 mg/kg, po after 8 hrs by liquid scintillation counting; format: ADME, organism-based, Adipose tissue; design: dose 5 mg/kg, dosed compound name [14C]CS-1036, route oral
Summary of the method: (§1)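 Male F344/DuCrlCrlj rats (bought at 7 weeks, acclimatized 5–6 days; 159–167 g; n = 3 per time point) received a single oral dose of [14C]CS-1036 at 5 mg/kg. White adipose tissue was collected after abdominal aortic bleeding at 1, 4, 8, 24, 72, 168 or 336 h. Samples were counted by LSC with external-standard efficiency correction. Results were converted to ng equivalents per g from specific activity and sample weight.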

[9] = system: Heart; assay: Drug uptake in albino F344/DuCrlCrlj rat heart at 5 mg/kg, po after 4 hrs by liquid scintillation counting; format: ADME, organism-based; design: dose 5 mg/kg, dosed compound name [14C]CS-1036, route oral
[10] = system: Lung; assay: Drug uptake in albino F344/DuCrlCrlj rat lung assessed as ng equivalent of CS-1036 at 5 mg/kg, po after 168 hrs by liquid scintillation counting; format: ADME, organism-based; design: dose 5 mg/kg, dosed compound name [14C]CS-1036, route oral
[11] = system: Pancreas; assay: Drug uptake in albino F344/DuCrlCrlj rat pancreas at 5 mg/kg, po after 24 hrs by liquid scintillation counting; format: ADME, organism-based; design: dose 5 mg/kg, dosed compound name [14C]CS-1036, route oral
[12] = system: Blood; assay: Drug uptake in albino F344/DuCrlCrlj rat blood assessed as ng equivalent of CS-1036 at 5 mg/kg, po after 8 hrs by liquid scintillation counting; format: ADME, organism-based; design: dose 5 mg/kg, dosed compound name [14C]CS-1036, route oral
Summary of the method: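 Male F344/DuCrlCrlj rats (159–167 g; n = 3 per time point) received a single oral dose of [14C]CS-1036 at 5 mg/kg. Blood was taken from the abdominal aorta at 1, 4, 8, 24, 72, 168 and 336 h. Radioactivity was counted by LSC with external-standard efficiency correction. Results were converted to ng equivalent of CS-1036/ml using specific activity and sample volume, and reported as mean + S.D.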

[13] = system: Cerebrum; assay: Drug uptake in albino F344/DuCrlCrlj rat cerebrum at 5 mg/kg, po after 336 hrs by liquid scintillation counting; format: ADME, organism-based; design: dose 5 mg/kg, dosed compound name [14C]CS-1036, route oral
Summary of the method: (§2)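 Single oral [14C]CS-1036 at 5 mg/kg was given to male rats (159–167 g; n = 3). Cerebrum was collected after aortic bleeding at 1, 4, 8, 24, 72, 168 or 336 h, weighed, and homogenized in 2 volumes of saline. A 0.5 ml aliquot was solubilized in Soluene-350 and counted by LSC with external-standard correction. Results are in ng equivalent/g tissue from specific activity and sample weight.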

[14] = system: Thymus; assay: Drug uptake in albino F344/DuCrlCrlj rat thymus at 5 mg/kg, po after 8 hrs by liquid scintillation counting; format: ADME, organism-based; design: dose 5 mg/kg, dosed compound name [14C]CS-1036, route oral
[15] = Drug uptake in albino F344/DuCrlCrlj rat eyeball at 5 mg/kg, po after 72 hrs by liquid scintillation counting; format: ADME, organism-based; design: dose 5 mg/kg, dosed compound name [14C]CS-1036, route oral
[16] = system: Harderian gland; assay: Drug uptake in albino F344/DuCrlCrlj rat harderian gland at 5 mg/kg, po after 4 hrs by liquid scintillation counting; format: ADME, organism-based; design: dose 5 mg/kg, dosed compound name [14C]CS-1036, route oral
[17] = system: Pancreas; assay: Drug uptake in albino F344/DuCrlCrlj rat pancreas at 5 mg/kg, po after 4 hrs by liquid scintillation counting; format: ADME, organism-based; design: dose 5 mg/kg, dosed compound name [14C]CS-1036, route oral
[18] = system: Aorta; assay: Drug uptake in albino F344/DuCrlCrlj rat aorta assessed as ng equivalent of CS-1036 at 5 mg/kg, po after 1 hr by liquid scintillation counting; format: ADME, organism-based; design: dose 5 mg/kg, dosed compound name [14C]CS-1036, route oral
[19] = system: Cerebrum; assay: Drug uptake in albino F344/DuCrlCrlj rat cerebrum assessed as ng equivalent of CS-1036 at 5 mg/kg, po after 24 hrs by liquid scintillation counting; format: ADME, organism-based; design: dose 5 mg/kg, dosed compound name [14C]CS-1036, route oral; summary of the method: as §2
[20] = system: Aorta; assay: Drug uptake in albino F344/DuCrlCrlj rat aorta assessed as ng equivalent of CS-1036 at 5 mg/kg, po after 4 hrs by liquid scintillation counting; format: ADME, organism-based; design: dose 5 mg/kg, dosed compound name [14C]CS-1036, route oral
[21] = system: Stomach; assay: Drug uptake in albino F344/DuCrlCrlj rat stomach at 5 mg/kg, po after 1 hr by liquid scintillation counting; format: ADME, organism-based; design: dose 5 mg/kg, dosed compound name [14C]CS-1036, route oral
[22] = system: Heart; assay: Drug uptake in albino F344/DuCrlCrlj rat heart at 5 mg/kg, po after 24 hrs by liquid scintillation counting; format: ADME, organism-based; design: dose 5 mg/kg, dosed compound name [14C]CS-1036, route oral
[23] = system: Stomach; assay: Drug uptake in albino F344/DuCrlCrlj rat stomach at 5 mg/kg, po after 72 hrs by liquid scintillation counting; format: ADME, organism-based; design: dose 5 mg/kg, dosed compound name [14C]CS-1036, route oral
[24] = system: Liver; assay: Drug uptake in albino F344/DuCrlCrlj rat liver assessed as ng equivalent of CS-1036 at 5 mg/kg, po after 72 hrs by liquid scintillation counting; format: ADME, organism-based; design: dose 5 mg/kg, dosed compound name [14C]CS-1036, route oral
[25] = system: Liver; assay: Drug uptake in albino F344/DuCrlCrlj rat liver at 5 mg/kg, po after 8 hrs by liquid scintillation counting; format: ADME, organism-based; design: dose 5 mg/kg, dosed compound name [14C]CS-1036, route oral
[26] = Drug uptake in albino F344/DuCrlCrlj rat fat assessed as ng equivalent of CS-1036 at 5 mg/kg, po after 4 hrs by liquid scintillation counting; format: ADME, organism-based, Adipose tissue; design: dose 5 mg/kg, dosed compound name [14C]CS-1036, route oral; summary of the method: as §1
[27] = system: Plasma; assay: Drug metabolism in albino F344/DuCrlCrlj rat plasma assessed as (2R,3R,4R)-2-(hydroxymethyl)pyrrolidine-3,4-diol formation at 10 mg/kg, po after 8 to 72 hrs by liquid scintillation counting; format: ADME, organism-based; design: dose 10 mg/kg, dosed compound name [14C]CS-1036, route oral
[28] = Drug uptake in albino F344/DuCrlCrlj rat brown fat at 5 mg/kg, po after 336 hrs by liquid scintillation counting; format: ADME, organism-based, Brown adipose tissue; design: dose 5 mg/kg, dosed compound name [14C]CS-1036, route oral
[29] = system: Plasma; assay: Drug uptake in albino F344/DuCrlCrlj rat plasma assessed as ng equivalent of CS-1036 at 5 mg/kg, po after 72 hrs by liquid scintillation counting; format: ADME, organism-based; design: dose 5 mg/kg, dosed compound name [14C]CS-1036, route oral
[30] = system: Adrenal gland; assay: Drug uptake in albino F344/DuCrlCrlj rat adrenal gland at 5 mg/kg, po after 168 hrs by liquid scintillation counting; format: ADME, organism-based; design: dose 5 mg/kg, dosed compound name [14C]CS-1036, route oral
[31] = system: Heart; assay: Drug uptake in albino F344/DuCrlCrlj rat heart at 5 mg/kg, po after 336 hrs by liquid scintillation counting; format: ADME, organism-based; design: dose 5 mg/kg, dosed compound name [14C]CS-1036, route oral
[32] = system: Thymus; assay: Drug uptake in albino F344/DuCrlCrlj rat thymus assessed as ng equivalent of CS-1036 at 5 mg/kg, po after 24 hrs by liquid scintillation counting; format: ADME, organism-based; design: dose 5 mg/kg, dosed compound name [14C]CS-1036, route oral
[33] = system: Heart; assay: Drug uptake in albino F344/DuCrlCrlj rat heart assessed as ng equivalent of CS-1036 at 5 mg/kg, po after 4 hrs by liquid scintillation counting; format: ADME, organism-based; design: dose 5 mg/kg, dosed compound name [14C]CS-1036, route oral

C[C@H]1O[C@@H](O[C@H]2[C@H](O)[C@@H](O)[C@@H](O[14C@H]3[14C@H](O)[14CH2]N[14C@@H]3[14CH2]O)O[C@@H]2CO)[C@H](O)[C@@H](O)[C@@H]1O
Radiolabel recovery [1]: 3.57 ngequiv/ml
Radiolabel recovery [2]: 7770 ngequiv/g
Radiolabel recovery [3]: 640 ngequiv/g
Radiolabel recovery [4]: 34.9 ngequiv/g
Radiolabel recovery [5]: 35.2 ngequiv/g
Radiolabel recovery [6]: 71.6 ngequiv/g
Radiolabel recovery [7]: 66.9 ngequiv/g
Radiolabel recovery [8]: 14 ngequiv/g
Radiolabel recovery [9]: 36 ngequiv/g
Radiolabel recovery [10]: 8.2 ngequiv/g
Radiolabel recovery [11]: 310 ngequiv/g
Radiolabel recovery [12]: 6.5 ngequiv/ml
Radiolabel recovery [13]: 4.88 ngequiv/g
Radiolabel recovery [14]: 43.4 ngequiv/g
Radiolabel recovery [15]: 7.83 ngequiv/g
Radiolabel recovery [16]: 39.1 ngequiv/g
Radiolabel recovery [17]: 249 ngequiv/g
Radiolabel recovery [18]: 15.9 ngequiv/g
Radiolabel recovery [19]: 1.5 ngequiv/g
Radiolabel recovery [20]: 13.3 ngequiv/g
Radiolabel recovery [21]: 1670 ngequiv/g
Radiolabel recovery [22]: 41.7 ngequiv/g
Radiolabel recovery [23]: 49 ngequiv/g
Radiolabel recovery [24]: 629 ngequiv/g
Radiolabel recovery [25]: 193 ngequiv/g
Radiolabel recovery [26]: 1.74 ngequiv/g
Drug metabolism [27]: metabolite_detected
Radiolabel recovery [28]: 54.3 ngequiv/g
Radiolabel recovery [29]: 8 ngequiv/ml
Radiolabel recovery [30]: 78.9 ngequiv/g
Radiolabel recovery [31]: 7.28 ngequiv/g
Radiolabel recovery [32]: 5.8 ngequiv/g
Radiolabel recovery [33]: 7 ngequiv/g

Reference: ChEMBL document CHEMBL3526002, “Tissue distribution and identification of radioactivity components at elimination phase after oral administration of [¹⁴C]CS-1036, an α-amylase inhibitor, to rats” (Drug Metab Dispos, 2013)
